Biofilm kill mix – clotrimazole potentiators killing C. albicans biofilm, primary screen, 4-compound mixtures; actives 0.02% (n = 120,000); inhibition, % at 7.6 µM; AID 1242, 2008; C. albicans biofilm persisters + clotrimazole, fluorescence viability; primary screen in compound mixtures of four per well;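 note: compounds exposed to preformed 24 h biofilms for 48 h; 0% = untreated biofilm control and 100% = clotrimazole plus chlorhexidine kill blank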
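Assay system: C. albicans biofilms / Medium: RPMI/MOPS medium, pH 7.0 / Schedule: biofilm formation 24 h, compound exposure 48 h, 37 °C / Measured by: Alamar Blue fluorescence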
Hep lipid drop – inhibitors of hepatocyte lipid droplet formation, primary screen, imaging, high-throughput imaging, BODIPY stain; AML12 mouse hepatocytes, oleate lipid droplets; actives 0.4% (n = 240,000); inhibition, % at 6.5 µM;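 active = lipid droplet intensity inhibited by at least 50%, with more than 500 cells counted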
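Test system: AML12 hepatocytes (mouse); reagent: oleate loading, 100 µM; dosing: one dose, 6.5 µM compound; incubation: overnight exposure; signal: fluorescence imaging, 20x objective, two fields per well; read-out basis: % inhibition of corrected integrated BODIPY droplet signal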
FXIIa inh – human FXIIa protease inhibitors, primary screen, biochemical, 1536-well; Coagulation factor XII (Homo sapiens), P00748; purified FXIIa, Boc-QGR-AMC fluorogenic substrate, 2 h; inhibition, % at 5 µM; actives 0.3% (n = 220,000); AID 800, 2007; in the data active = inhibition above about 40%;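 note: 0% = enzyme with no compound and 100% = blank without enzyme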
Target sequence (P00748 20-372 limits assumed): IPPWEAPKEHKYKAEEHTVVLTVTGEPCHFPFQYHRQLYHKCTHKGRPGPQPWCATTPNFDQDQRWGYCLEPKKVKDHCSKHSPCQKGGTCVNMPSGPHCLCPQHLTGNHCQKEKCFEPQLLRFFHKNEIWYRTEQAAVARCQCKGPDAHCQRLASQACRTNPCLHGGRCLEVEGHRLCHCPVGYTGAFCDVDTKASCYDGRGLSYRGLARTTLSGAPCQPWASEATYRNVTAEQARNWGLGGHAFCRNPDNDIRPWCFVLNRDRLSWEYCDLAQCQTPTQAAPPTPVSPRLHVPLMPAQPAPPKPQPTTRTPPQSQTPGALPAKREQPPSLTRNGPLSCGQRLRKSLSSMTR
Target sequence (P00748 373-615 limits assumed): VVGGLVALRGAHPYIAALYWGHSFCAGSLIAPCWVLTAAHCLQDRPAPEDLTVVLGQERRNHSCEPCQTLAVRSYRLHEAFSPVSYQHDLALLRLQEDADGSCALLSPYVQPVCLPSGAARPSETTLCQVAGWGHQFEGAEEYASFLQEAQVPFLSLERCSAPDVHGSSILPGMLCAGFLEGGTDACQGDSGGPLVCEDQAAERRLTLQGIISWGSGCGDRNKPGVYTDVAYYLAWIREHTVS
thrombin 1536 – human alpha-thrombin inhibitors, primary screen, counter-screen for coagulation protease inhibitor project, biochemical, 1536-well, fluorogenic AMC substrate | Boc-VPR-AMC fluorogenic substrate cleavage | actives 0.26% (n = 220,000) | inhibition, % at 5 µM | Prothrombin (Homo sapiens), P00734;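 active = inhibition at or above 40%; inactive = inhibition below 40%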;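 note: 0% = enzyme with no compound and 100% = wells without enzyme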
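System – human alpha-thrombin protein · Reagent – Boc-VPR-AMC substrate, 15 µM final · Compound – 5 µM single dose in 0.2% DMSO · Schedule – reaction at room temperature · Technique – AMC fluorescence at 355 nm excitation and 460 nm emission · Read-out basis – % inhibition relative to enzyme controls and enzyme-free blanks · Control set – no-compound enzyme wells and no-enzyme blanks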
KLK5 inh – human KLK5 protease inhibitors, primary screen, biochemical, 1536-well; Kallikrein-5 (Homo sapiens), Q9Y337; AID 873, 2007; inhibition, % at 5 µM; actives 0.59% (n = 210,000); recombinant hK5, fluorogenic AMC substrate cleavage;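 active = inhibition of 40% or more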;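 note: 0% = enzyme controls without compound and 100% = no-enzyme blanks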
FXIa inh – human FXIa protease inhibitors, primary screen, biochemical, 1536-well; purified FXIa, Boc-Glu-Ala-Arg-AMC fluorogenic substrate; inhibition, % at 5 µM; actives 0.14% (n = 220,000);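 active = inhibition of at least 40%; inactive = inhibition below 40%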;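 note: fluorescence of freed AMC excited at 355 nm; 0% = enzyme without compound and 100% = no enzyme blank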
Starred values were filed as active, the others as inactive; x = not tested or not shown. Only some compounds are listed: those with a hit (about 1.1% of all), similar ones and a draw of the others.

SMILES | Biofilm kill mix | Hep lipid drop | FXIIa inh | thrombin 1536 | KLK5 inh | FXIa inh
NNC(=O)c1ccc(OCC2CC(c3ccc(Cl)cc3)=NO2)cc1 (stereo not drawn) | 19.0 | 1.6 | 14.0 | 1.8 | 11.1 | 3.5
CCSc1nc2cc(OC)c(OC)cc2c(=O)n1CC | x | 5.4 | 22.3 | 24.4 | 65.9* | 16.6
CC(=O)c1ccc(N2CCN(S(=O)(=O)c3cccc(S(=O)(=O)N4CCOCC4)c3)CC2)cc1 | x | -14.3 | 46.8* | 12.2 | 89.6* | 8.6
O=C(c1cccs1)n1nc(-c2cccnc2)nc1NCc1ccco1 | 4.4 | -6.5 | 11.9 | 83.2* | -6.4 | 16.9
CCc1cccc(NC(=O)Cc2ccc([N+](=O)[O-])cc2)c1 | 8.1 | -18.1 | 23.2 | 29.3 | 51.5* | 40.9*
COc1ccc(C2C(C(=O)O)c3ccccc3C(=O)N2C)cc1Br (stereo not drawn) | x | -1.4 | 57.5* | 1.0 | 2.8 | 34.4
Cc1ccc(NC(=O)CN(C)C(=O)CCC(=O)c2cccs2)cc1 | 13.7 | 4.1 | -2.7 | 47.2* | 14.1 | 6.8
O=C(CSc1ncccn1)n1c2c(c3ccccc31)CCCC2 | x | x | 24.2 | 17.1 | 77.0* | 1.2
O=C(CCS(=O)(=O)c1ccc(Br)cc1)NCCC1=CCCCC1 | x | -1.7 | x | x | x | x
O=C(CN1CCN(c2ccccn2)CC1)Nc1ccc(Oc2ccccc2)cc1 | x | x | 56.2* | 1.7 | -6.9 | 27.4
Cc1ccc(NC(=S)Nc2ccc3cn[nH]c3c2)cc1C | 23.1 | -24.0 | 1.4 | 17.6 | 12.3 | -6.2
Cc1cc(C)nc(SCC(=O)n2c3c(c4ccccc42)CCCC3)n1 | 15.9 | 23.3 | 3.9 | -5.5 | 5.5 | -1.9
COc1cc(C(=O)N[C@H](C(=O)NC2CCCCCC2)C(C)C)cc(OC)c1OC | x | 15.0 | 8.2 | 1.5 | 44.2* | 7.9
O=C1c2ccccc2-c2c1cccc2C(=O)N1CCCCC1 | 16.3 | -8.7 | 9.7 | -1.1 | -7.5 | 3.7
CC(C)COc1cccc(C(=O)NC(=S)Nc2cccc(NC(=O)c3ccccc3Cl)c2)c1 | 6.1 | -4.0 | 21.7 | 18.2 | 41.7* | 15.4
CCOC(=O)C1CCN(C(=O)CCCn2nc(C)c3c(C)n(-c4ccc(C)cc4)nc3c2=O)CC1 | x | 20.6 | x | x | x | x
CCc1nnc(NC(=O)CCC(=O)N2CCN(CCOc3ccc(C)cc3)CC2)s1 | x | x | 42.1* | 13.3 | 22.1 | 15.1
CCCCCCCCNC1=CC(=O)CC(C)(C)C1 | 22.5 | 1.9 | 29.7 | 6.8 | 50.0* | 22.8
Cc1cc(-n2cnnn2)cc(C)c1S(=O)(=O)N(C)c1ccccc1 | x | -1.4 | x | x | x | x
CCN(CC)S(=O)(=O)c1ccc(C(=O)NCC2CCCCC2)cc1 | x | 25.0 | x | x | x | x
Nc1ccc(-c2nc3c(ccc4ccccc43)[nH]2)cc1 | x | 36.6 | x | x | x | x
Cc1ccc(SCc2cc(=O)n3ccsc3n2)c(C)c1 | 15.8 | 0.3 | 3.9 | -0.1 | -8.9 | 7.4
NC(=O)c1ccc(NC(=O)COC(=O)/C=C/c2ccc3c(c2)OCO3)cc1 | 15.5 | 2.5 | 16.3 | 22.5 | 57.2* | 34.4
COc1ccc(CN2CCN(C(=O)C3CCC(CNS(=O)(=O)c4ccccc4)CC3)CC2)c(OC)c1OC (stereo not drawn) | 11.0 | 0.6 | 101.3* | 26.4 | 20.6 | 27.5
Cc1ccc(Cn2c(O)c(N=NC(=S)Nc3ccccc3F)c3cc(S(=O)(=O)N4CCOCC4)ccc32)cc1 | 20.8 | 18.4 | 36.9 | 2.4 | 95.0* | 49.7*
SMILES | Biofilm kill mix | Hep lipid drop | FXIIa inh | thrombin 1536 | KLK5 inh | FXIa inh
CC(=O)N1CCCc2cc(S(=O)(=O)N3CCCC(C(=O)Nc4ccccc4C)C3)ccc21 (stereo not drawn) | x | -0.1 | x | x | x | x
CCOC(=O)CSc1n[nH]c(NC(=O)CC)n1 | 12.0 | -37.1 | 4.6 | 1.3 | x | -2.8
CCOC(=O)C1(Cc2ccc(Cl)cc2)CCN(C(=O)c2cnc(C)cn2)CC1 | 19.1 | 6.4 | 5.9 | -14.4 | -0.3 | 24.2
CC(C)c1ccc(NC(=S)Nc2ccc3cn[nH]c3c2)cc1 | -0.6 | -16.3 | 6.9 | 41.8* | 3.1 | 1.1
CNCc1cc2ccc(C)cc2[nH]c1=O | x | x | -0.1 | 8.9 | 44.8* | 5.6
CCCCCOC(=O)Nc1nnc(CCCCC)s1 | x | 13.6 | 46.8* | -7.8 | -21.3 | 3.7
CCn1c(-c2c(Cl)c(C)nn2C)n[nH]c1=S | 9.7 | 2.6 | 16.9 | 15.9 | 55.5* | -0.3
O=C(CCNC(=O)C1CCN(S(=O)(=O)c2ccccc2)CC1)NCc1ccc(Cl)cc1 | x | -1.8 | x | x | x | x
CC(=O)Nc1ccc(NC(=O)CCn2c(=S)oc3ccccc32)cc1 | 12.2 | 0.6 | 48.8* | 28.1 | 19.1 | 26.4
COC(=O)C(Cc1ccccc1)NC(=O)c1cccc(S(=O)(=O)N(C)C)c1 (stereo not drawn) | 6.6 | 8.2 | 5.2 | -11.1 | -7.1 | -2.6
CC(C)CNC(=O)CN(C1CCCCC1)S(C)(=O)=O | x | 12.1 | 9.8 | 24.0 | 51.7* | 3.0
O=C(c1ccc(-c2ccc([N+](=O)[O-])cc2)o1)N1CCCCC1 | 6.8 | 1.3 | 24.9 | 60.6* | 18.6 | 22.0
Cc1ccccc1NC(=O)c1ccc(NC(=O)C2CC(=O)OC23CCCCC3)cc1 (stereo not drawn) | 26.3 | 2.7 | 16.7 | 64.1* | 15.2 | 30.5
COc1ccc(C(=O)CCC(=O)Nc2cc(Cl)c(O)c(Cl)c2)cc1 | x | -14.1 | x | x | x | x
CC(C)n1cc(CN2CCC(Oc3ccc(C(=O)N4CCCC4)cc3)CC2)cn1 | x | 7.2 | x | x | x | x
N/C(=N\S(=O)(=O)c1ccccc1)c1ccc([N+](=O)[O-])cc1 | 6.1 | 16.3 | 9.0 | 47.7* | 8.4 | -8.9
CCOC(=O)CN(c1ccccc1C)S(=O)(=O)c1ccc(Cl)cc1 | x | -30.7 | x | x | x | x
COC(=O)c1nc(-c2ccccc2)n[nH]1 | x | 1.3 | 10.6 | 4.0 | -2.2 | 0.6
CCCN(CCC)C(=O)Cn1ccc(=N)c2ccccc21 | x | x | 16.5 | 34.2 | 45.7* | 2.9
O=C(NS(=O)(=O)Nc1ccc(Br)cn1)c1c[nH]c2ccccc12 | x | -2.9 | x | x | x | x
CCOC(=O)CNC(=O)Cn1cnc2c(nnn2-c2ccc(F)cc2)c1=O | x | x | 31.7 | 22.2 | 44.9* | 12.5
COC(=O)c1ccccc1NC(=O)Nc1cc(C)ccn1 | 5.6 | 2.4 | 41.4* | 31.9 | 23.4 | 31.0
COc1ccc(S(=O)(=O)CCc2nnc(NC(=O)c3cccs3)s2)cc1 | x | x | 22.5 | 77.1* | 0.8 | 0.0
CC(C1CC2CCC1C2)N1CC(O)=C(c2nc3ccccc3[nH]2)C1=N (stereo not drawn) | 5.4 | -30.8 | 48.9* | 3.8 | 26.8 | 26.7
COc1ccccc1C(=O)n1nc(-c2ccccc2)nc1NCc1ccco1 | x | -5.4 | 13.1 | 85.1* | -4.6 | 4.8
Cc1nnc(NC(=O)CCC(=O)NC2CCCCCCC2)s1 | x | 1.3 | x | x | x | x
COc1ccc(N(C(C)C(=O)NN=C2CCCCCCC2)S(C)(=O)=O)cc1 (stereo not drawn) | -0.4 | -1.8 | -2.5 | -17.2 | -4.2 | -9.7
